The list is not random: actives were taken first. Their share in the collection is about 3.9%.
SR-BI HDL uptake: mouse SR-BI HDL lipid transfer inhibition. Q61009. ldlA[mSR-BI] CHO cells, DiI-HDL uptake fluorescence, 3 h. inhibition, % at 12.5 µM. hit rate 0.96% among 320,000. AID 488896;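 active means mean replicate inhibition of at least 70% and a set share of replicates each scoring 70 or more; inconclusive means meets just one of the two criteria; inactive means fails both criteria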
Target sequence (Q61009 whole entry, looked up): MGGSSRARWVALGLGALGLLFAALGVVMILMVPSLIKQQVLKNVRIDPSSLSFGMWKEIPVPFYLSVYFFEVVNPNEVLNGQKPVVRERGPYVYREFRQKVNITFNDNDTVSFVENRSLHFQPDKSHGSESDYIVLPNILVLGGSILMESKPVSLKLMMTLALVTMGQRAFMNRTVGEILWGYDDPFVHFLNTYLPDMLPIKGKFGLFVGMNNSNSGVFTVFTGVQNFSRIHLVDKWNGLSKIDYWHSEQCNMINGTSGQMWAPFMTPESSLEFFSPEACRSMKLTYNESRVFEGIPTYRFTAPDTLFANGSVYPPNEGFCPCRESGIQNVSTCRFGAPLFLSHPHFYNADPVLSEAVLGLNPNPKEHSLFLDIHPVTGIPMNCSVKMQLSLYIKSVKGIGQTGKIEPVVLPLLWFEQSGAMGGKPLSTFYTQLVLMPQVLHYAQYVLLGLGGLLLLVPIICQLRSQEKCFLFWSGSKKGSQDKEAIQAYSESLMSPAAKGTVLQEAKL
HIF activator: HIF pathway transcriptional activation. U2OS HRE-luciferase reporter, luminescence; normalized: DMSO 0%, desferrioxamine 100%. activation, % at 7.5 µM (by protocol). hit rate 0.32% among 300,000;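 active means mean activation of at least 10% of the iron chelator positive control signal, with at least half of replicates also reaching 10%; inconclusive means mean and replicate majority disagree about reaching 10%; inactive means mean and most replicates under 10%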
ABCB6 inh MLPCN: blocks the human ABCB6 transporter; K562-ABCB6 porphyrin accumulation, flow cytometry, 1 h; hits give low values; Q9NP58; fluorescence ratio to DMSO, % at 10 µM; hit rate 0.19% among 360,000;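 active means fluorescence ratio to DMSO below 75%, the collection mean minus 3 SD; inconclusive means too few cells collected in the well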;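 further: signal is porphyrin accumulated inside mitochondria; lower ratio means ABCB6 inhibition with less porphyrin fluorescence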
GAA850 FXN act: frataxin GAA850 promoter activation; HEK293 lucGAA850 FXN promoter luciferase reporter, 24 h; percent of 10 µM SAHA response; activation, % at 6 µM; hit rate 0.56% among 360,000; AID 540364;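 active means activation above the average of all compounds screened plus 3 SD, cutoff fixed separately per campaign, cut at about 7.5% in these data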
AHR activator: human AHR activation; P35869; AHR-responsive luciferase reporter cells, luminescence; activation, % at 5 µM; hit rate 2.5% among 320,000; AID 2796; in the data active means activation above about 47%
SR-BI DiI-HDL act: activators of SR-BI mediated HDL lipid uptake; CHO ldlA[mSR-BI] cells, DiI-HDL uptake fluorescence, 3 h; 100 = double the neutral-control signal; activation, % at 12.5 µM; hit rate 0.096% among 320,000;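 active means mean replicate activation of at least 60% and every replicate at or above 60%; inconclusive means mean or all-replicate condition met, but not both; inactive means mean below 60% and not all replicates reaching 60%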
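System: LDL receptor-deficient CHO ldlA cells overexpressing murine SR-BI | Timing: 3 h uptake period with compound, 37 °C | Medium: HEPES-buffered (25 mM, pH 7.4) F12 plus 0.5% BSA | Dosing: Single-point compound dose | Signal: Bottom-read fluorescence, 550/595 nm | Read-out: Retained DiI signal reflecting DiI-HDL uptake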
A number is an active result; i = inactive; ? = inconclusive; nt = not tested or not shown.

SMILES | SR-BI HDL uptake | HIF activator | ABCB6 inh MLPCN | GAA850 FXN act | AHR activator | SR-BI DiI-HDL act
COC(=O)c1[nH]c2ccc(C)cc2c1NC(=O)Oc1ccccc1 | i | i | i | i | 53.9 | i
CCN(CC)C(=O)CSc1nc(N)c(C#N)c(-c2cccs2)c1C#N | i | i | i | i | 77 | i
Oc1ccc(/C=N/NC(=S)Nc2cccnc2)cc1O | i | i | i | i | 79.4 | i
CN(C)S(=O)(=O)c1cccc(NC(=S)N/N=C/C2CC=CCC2)c1 (configuration not stated) | nt | i | i | i | i | nt
Cc1ccc(C(=O)Nc2cccc(C(F)(F)F)c2)cc1NC(=O)c1csc(-c2ccncc2)n1 | 84 | i | i | i | i | i
O=C(CSc1ncccn1)N1CCN(S(=O)(=O)c2ccccc2)CC1 | nt | i | i | i | i | nt
CCn1ncc(Br)c1C(=O)Nc1ccccc1OC | i | i | i | i | 49 | i
O=C(NCc1ccc2c(c1)OCO2)c1cccc(C(=O)NCc2ccc3c(c2)OCO3)c1 | i | i | i | i | i | i
COc1ccccc1C(c1nnnn1CC1CCCO1)N1CCC(C(N)=O)CC1 (configuration not stated) | i | 15 | i | i | i | i
CSc1cccc(NC(=O)/C=C/c2ccccc2)c1 | 73 | i | i | i | i | i
COC(=O)c1ccccc1CC1SC(N)=NC1=O (configuration not stated) | i | i | i | i | i | i
COc1ccc(C(C)(C)C)cc1NC(=O)c1ccc2c(c1)SC1=NS(=O)(=O)CCN12 | i | i | i | i | i | i
Cc1oc(-c2ccccc2)nc1C(=O)Nc1nccs1 | i | i | i | i | 74 | i
Cc1cccc(OCC(=O)Oc2ccc(Cl)cc2)c1 | i | i | i | i | i | i
CCCc1cc(=O)oc2cc(OC(C)C(=O)NCCCn3ccnc3)ccc12 (configuration not stated) | i | i | i | i | i | i
CCC(C(=O)NCCc1ccc(OC)c(OC)c1)n1nc(C)n2c(cc3occc32)c1=O (configuration not stated) | i | i | i | i | i | i
COc1cccc2sc3cc(NCc4ccc5c(c4)OCO5)ccc3c(=O)c12 | i | nt | i | i | 76.2 | i
C/C(=N\NC(=O)Cc1ccccc1)c1ccc(Br)s1 | i | i | i | i | i | i
CCN(c1ccccc1)S(=O)(=O)c1ccc(OC)c(NC(=O)C2CC2)c1 | i | nt | i | i | i | i
COc1ccc(NC(=O)/C(C#N)=C/c2c(C)nn(-c3ccc(F)cc3)c2Cl)cc1OC | 76 | i | i | i | i | i
COc1cc(C(=O)NCC2CCCO2)ccc1OCc1c(C)noc1C (configuration not stated) | i | i | i | i | i | i
CC(C)(C)OC(=O)NCCCCCNC(=O)c1[nH]cnc1C(=O)N[C@@H](Cc1ccccc1)C(=O)OC(C)(C)C | i | nt | i | i | i | i
O=C(NCCc1c[nH]c2ccccc12)Nc1cccc2ccccc12 | i | i | i | i | i | i
C/C(=N\Nc1ccccc1)c1cccc(N)c1 | i | i | i | i | nt | i
O=C(CNCCC1=CCCCC1)Nc1ccc(N2CCCCCC2)cc1 | i | i | i | i | i | i
SMILES | SR-BI HDL uptake | HIF activator | ABCB6 inh MLPCN | GAA850 FXN act | AHR activator | SR-BI DiI-HDL act
CCOc1ccccc1NC(=O)NCCc1c[nH]c2ccccc12 | i | i | i | i | 64 | i
CCOC(=O)c1cc2c(ccn2C)n1CC(=O)N1CCN(c2ccccc2)CC1 | i | 288 | i | i | i | i
O=C(N/N=C/c1cc([N+](=O)[O-])ccc1O)C12CC3CC(CC(C3)C1)C2 | 136 | i | i | i | i | i
CCCCN(C)C(=O)c1cccc(OC2CCN(CC(C)(C)C)CC2)c1 | i | i | i | i | i | i
COc1ccc(CCCc2nnc(SCC(=O)Nc3nc(C)cs3)n2C)cc1 | i | i | i | i | i | i
C#CC(=O)N(c1cc(OC)ccc1OC)C(C(=O)NC1CCCC1)c1cccs1 (configuration not stated) | i | i | 64 | i | i | i
Cc1ccc2nc(NC(=O)c3ccccc3F)sc2c1 | i | i | i | i | i | i
COC(=O)N/N=C/c1cc(Cl)c(OCc2ccc(F)cc2)c(OC)c1 | i | i | i | i | i | i
CC(=O)Nc1nc(C)c(-c2csc(Nc3ccc(O)cc3)n2)s1 | i | nt | i | i | 49 | i
COc1ccc(OCc2cc(C(=O)NC3CCOC(C)(C)C3)no2)c2ccccc12 (configuration not stated) | i | i | i | i | 67 | i
CC[n+]1c(/C=C2\Sc3ccccc3N2C)ccc2cccc(C)c21 | 76 | i | nt | i | nt | i
Cc1ccc(C2(c3ccc(C)cc3)CC2C(=O)Nc2ccc([N+](=O)[O-])cc2O)cc1 (configuration not stated) | i | i | i | i | 59.3 | i
CCOc1ccc(NC(=O)c2ccc(Cn3nc(C)cc3C)o2)cc1 | i | i | i | i | 47.1 | i
COCCNc1ncnc2c1[nH]c1ccccc12 | i | i | i | i | 74 | i
CC(=O)Nc1nc2cc3c(cc2s1)OCO3 | i | i | i | i | 54 | i
COc1ccc(C(=O)Nc2cccc(/C=C/c3nc4ccccc4c(=O)[nH]3)c2)cc1 | i | i | i | i | i | i
COc1ccc(NC(=O)/C(C#N)=C/c2c(C)nn(-c3ccc(F)cc3)c2Cl)cc1Cl | 71 | nt | i | i | i | i
S=c1[nH]nc(-c2cccc(Cl)c2)n1/N=C/c1ccc(-c2ccccc2Br)o1 | nt | i | i | i | i | nt
N/C(=N\OC(=O)c1ccc(Cl)cc1Cl)c1ccccc1 | i | i | i | i | 82.0 | i
CCCOc1ncnc2c1[nH]c1ccccc12 | i | i | i | i | 80 | i
O=C(Nc1cccc(Cl)c1)NC1CC2CCC(C1)N2Cc1ccco1 (configuration not stated) | i | i | i | i | i | i
Cc1onc(-c2ccccc2)c1C(=O)NNC(=S)NC(=O)/C=C/c1ccccc1 | i | i | 74 | i | i | i
Cc1cc(C)[n+](Cc2ccccc2)cc1C(N)=O | i | 21 | i | i | i | i
O=C(NNc1nc2ccccc2s1)Nc1ccc(F)cc1 | nt | i | i | i | 75 | nt
O=C(Nc1ccccc1Cl)Nc1ccccc1Cl | i | i | i | i | i | i
SMILES | SR-BI HDL uptake | HIF activator | ABCB6 inh MLPCN | GAA850 FXN act | AHR activator | SR-BI DiI-HDL act
CN(C)S(=O)(=O)c1ccc(C(=O)OCC(=O)NCc2ccccc2)cc1 | i | i | i | i | i | i
Cc1cccc(/C(N)=N/OC(=O)c2ccc(Br)o2)c1 | i | i | i | i | 71 | i
O=C(CSC1=NCCN1)NC12CC3CC(CC(C3)C1)C2 | 73 | i | i | i | i | i
O=C(Nc1ccccc1)c1nc[nH]c1C(=O)NCCCCNC(=O)c1[nH]cnc1C(=O)Nc1ccccc1 | i | nt | i | i | i | i
O=C(CSc1nc2ccccc2s1)N/N=C/c1ccco1 | i | i | i | i | i | i
C/C(=N\O)c1ccc(Cl)c(Cl)c1 | nt | i | nt | nt | i | nt
O=C(Nc1ccc(F)cc1F)c1csc(-c2ccncc2)n1 | i | i | i | i | 51 | i
Cc1cc(C(=O)N/N=C/c2cn[nH]c2-c2ccccc2)cs1 | i | i | i | i | 96.0 | i
Cc1csc(NC(=O)CNS(=O)(=O)c2cccs2)n1 | i | i | i | i | i | i

From PubChem BioAssay
